Laboratory results reported in ChEMBL document CHEMBL4219091, “Pharmacophore requirements for HIV-1 reverse transcriptase inhibitors that selectively "Freeze" the pre-translocated complex during the polymerization catalytic cycle” (Bioorg Med Chem, 2018).
The source made the active and inactive calls. No cut-off for these calls is given here.

Columns and labels:
[1] = molecular target: T1, Human immunodeficiency virus type 1 reverse transcriptase (Human immunodeficiency virus 1, UniProt Q72547); assay: Inhibition of HIV1 reverse transcriptase p66/p51 polymerase using PPT57 DNA/Cy5-labeled PPT24 as template/primer preincubated for 10 mins followed by dNTP addition measured after 5 mins by bromophenol blue staining based phosphor imaging analysis
Method in brief: (§1)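 Gel-based DNA synthesis: PPT57 DNA template (3-fold molar excess) heat-annealed to 50 nM 5'-Cy5-labeled PPT24 primer; 200 nM RT in 50 mM Tris-HCl pH 7.8, 50 mM NaCl, 6 mM MgCl2. Started with 0.5 mM each dNTP, 5 min, 12% denaturing gel.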

[2] = molecular target: T1, Human immunodeficiency virus type 1 reverse transcriptase; assay: Inhibition of HIV1 reverse transcriptase p66/p51 RNase H preincubated for 10 mins followed by PBS-22dpol/radiolabeled PBS-14r8d addition measured after 5 mins
Method in brief: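 Inhibitors titrated up to 250 µM (≤5% final DMSO), 10 min preincubation at 37 °C before reaction start.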

[3] = molecular target: Human immunodeficiency virus type 1 reverse transcriptase (Human immunodeficiency virus 1) (UniProt Q72547); assay: (§2) Inhibition of HIV1 reverse transcriptase p66/p51 assessed as freezing of template-primer-enzyme complex at pretranslocated stage at 100 uM using 5'-radiolabeled PBS36c DNA/5'-TTCTGACTAAAAGGGTCTGAGGGAT-3 as template/primer preincubated for 10 mins followed by Fe2+ addition by site-specific foot printing assay
Method in brief: (§3)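 Fe2+ chemical footprinting: 50 nM 5'-radiolabeled PBS36c DNA template annealed to 150 nM primer, incubated with 750 nM HIV-1 RT in 120 mM sodium cacodylate (pH 7), 20 mM NaCl, 6 mM MgCl2. Compound added at fixed or increasing concentrations, 10 min preincubation at 37 °C. Screening at fixed concentration, 10 µM or 100 µM depending on compound.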

[4] = molecular target: Human immunodeficiency virus type 1 reverse transcriptase (Human immunodeficiency virus 1) (UniProt Q72547); assay: as §2, with “[…]” for “pretranslocated”, “10” for “100”; method in brief: as §3
[5] = molecular target: T1, Human immunodeficiency virus type 1 reverse transcriptase; assay: Inhibition of HIV1 reverse transcriptase p66/p51
Method in brief: as §1, with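 “MgCl2. Inhibitor titrated up to 250 µM (≤5% final DMSO), 10 min preincubation at 37 °C.” for “MgCl2.”, “gel. IC50 from variable-slope curve fit, ≥3 independent determinations.” for “gel.”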

[6] = molecular target: Human immunodeficiency virus type 1 reverse transcriptase (Human immunodeficiency virus 1) (UniProt Q72547); assay: Ratio of IC50 for HIV1 reverse transcriptase p66/p51 RNase H to IC50 for HIV1 reverse transcriptase p66/p51 polymerase
[7] = molecular target: Human immunodeficiency virus type 1 reverse transcriptase (Human immunodeficiency virus 1) (UniProt Q72547); assay: Inhibition of HIV1 reverse transcriptase p66/p51 assessed as freezing of template-primer-enzyme complex at pretranslocated stage using 5'-radiolabeled PBS36c DNA/5'-TTCTGACTAAAAGGGTCTGAGGGAT-3 as template/primer preincubated for 10 mins followed by Fe2+ addition by site-specific foot printing assay; method in brief: as §3
[8] = molecular target: Human immunodeficiency virus type 1 reverse transcriptase (Human immunodeficiency virus 1, UniProt Q72547, K65R); assay: Inhibition of HIV1 reverse transcriptase p66/p51 polymerase K65R mutant using PPT57 DNA/Cy5-labeled PPT24 as template/primer preincubated for 10 mins followed by dNTP addition measured after 5 mins by bromophenol blue staining based phosphor imaging analysis
Method in brief: (§4)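 Template/primer: Cy5-labelled PPT24 primer (50 nM) heat-annealed to a 3-fold molar excess of PPT57 DNA template. Incubated with 200 nM RT in 50 mM Tris-HCl pH 7.8, 50 mM NaCl, 6 mM MgCl2. Inhibitor titrated up to […], with at most 5% final DMSO. Pre-incubated 10 min at 37 °C. Started with 0.5 mM each dNTP, run 5 min, stopped with formamide dye. Products resolved on 12% denaturing PAGE and imaged. Normalized data fitted to a variable-slope log[inhibitor]–response curve to give IC50.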

[9] = system: Human immunodeficiency virus 1; assay: Ratio of IC50 for HIV1 reverse transcriptase p66/p51 polymerase M184V mutant to IC50 for HIV1 reverse transcriptase p66/p51 polymerase wild type
[10] = system: Human immunodeficiency virus 1; assay: Ratio of IC50 for HIV1 reverse transcriptase p66/p51 polymerase E89K mutant to IC50 for HIV1 reverse transcriptase p66/p51 polymerase wild type
[11] = molecular target: Human immunodeficiency virus type 1 reverse transcriptase (Human immunodeficiency virus 1, UniProt Q72547, E89K); assay: Inhibition of HIV1 reverse transcriptase p66/p51 polymerase E89K mutant using PPT57 DNA/Cy5-labeled PPT24 as template/primer preincubated for 10 mins followed by dNTP addition measured after 5 mins by bromophenol blue staining based phosphor imaging analysis; method in brief: as §4
[12] = system: Human immunodeficiency virus 1; assay: Ratio of IC50 for HIV1 reverse transcriptase p66/p51 polymerase K65R mutant to IC50 for HIV1 reverse transcriptase p66/p51 polymerase wild type
[13] = molecular target: Human immunodeficiency virus type 1 reverse transcriptase (Human immunodeficiency virus 1, UniProt Q72547, M184V); assay: Inhibition of HIV1 reverse transcriptase p66/p51 polymerase M184V mutant using PPT57 DNA/Cy5-labeled PPT24 as template/primer preincubated for 10 mins followed by dNTP addition measured after 5 mins by bromophenol blue staining based phosphor imaging analysis; method in brief: as §4

SMILES	IC50 [1] [µM]	further results
O=C(O)c1nc(-c2ccccc2)nc(O)c1O	> 100	
O=C(O)c1nc(-c2cccc(-c3ccc(F)c(F)c3)c2)nc(O)c1O	> 100	
Cc1noc(C)c1-c1ccc(-c2nc(O)c(O)c(C(=O)O)n2)cc1	> 100	
Nc1ncnc2c1ncn2Cc1nc(O)c(O)c(C(=O)O)n1	> 100	
COc1ccc(-c2cc3c(NCc4nc(O)c(O)c(C(=O)O)n4)ncnc3nc2SC)cc1	62	IC50 [2]: 2 µM
O=C(O)c1nc(Cc2ccc(Cl)cc2)nc(O)c1O	97	
COC(=O)c1nc(-c2ccc(C)c(Br)c2)nc(O)c1O	> 100	
CNC(=O)c1nc(-c2ccc(C)c(Br)c2)nc(O)c1O	> 100	
Cn1c2ccccc2c2c1cc(C#N)c(=O)n2-c1ccc([N+](=O)[O-])cc1		inhibition [4]: Active
O=P(O)(O)C(Nc1cccc(Br)c1)P(=O)(O)O		Active/not active call for freezing the pre-translocated complex [3]: Active
CSc1nc2ncnc(NCc3nc(O)c(O)c(C(=O)O)n3)c2cc1Br	> 100	
O=C(Nc1ccc(-c2cccc(NC(P(=O)(O)O)P(=O)(O)O)c2)cc1)C1CC1		IC50 [2]: 0.8 µM; IC50 [5]: > 50 µM; Active/not active call for freezing the pre-translocated complex [3]: inactive
O=C(O)c1nc(CNc2ncnc3ncccc23)nc(O)c1O	65	
Cc1ccc(-c2nc(O)c(O)c(C(=O)O)n2)cc1Br	1.4 to 1.74	IC50 [2]: 23 µM; IC50 [8]: 1.13 µM; Ratio IC50 [9]: < 2; Ratio IC50 [10]: 2.7; Ratio IC50 [6]: > 10; IC50 [11]: 4.63 µM; Ratio IC50 [12]: < 2; IC50 [13]: 2.79 µM; inhibition [7]: Dose-dependent effect

Second part, led by results:

IC50 [1] [µM]	SMILES	further results
46	O=C(O)c1nc(-c2cccs2)nc(O)c1O	
4.5	O=C(O)c1nc(-c2ccc(Cl)cc2)[nH]c(=O)c1O	
6.3	Cc1ccc(-c2nc(O)c(O)c(C(=O)O)n2)cc1	
49	Cc1cccc(-c2nc(O)c(O)c(C(=O)O)n2)c1	
25	COc1ccc(-c2cnc3ncnc(NCc4nc(O)c(O)c(C(=O)O)n4)c3c2)cc1	IC50 [2]: 1.5 µM; Active/not active call for freezing the pre-translocated complex [3]: inactive
18	O=C(O)c1nc(-c2cccc(Cl)c2)nc(O)c1O	
2.8	O=C(O)c1nc(-c2ccc(Br)cc2)nc(O)c1O	
22	CC(C)c1ccc(-c2nc(O)c(O)c(C(=O)O)n2)cc1	
41	Nc1ncnc2c1ncn2CCc1nc(O)c(O)c(C(=O)O)n1	
49	O=C(O)c1nc(CNc2ncnc3ncc(Br)cc23)nc(O)c1O	Active/not active call for freezing the pre-translocated complex [3]: inactive
20	O=C(O)c1nc(-c2cc(C(F)(F)F)cc(C(F)(F)F)c2)nc(O)c1O	Active/not active call for freezing the pre-translocated complex [3]: inactive
14	O=C(O)c1nc(-c2cccc(Br)c2)nc(O)c1O	Active/not active call for freezing the pre-translocated complex [3]: Active
1.6	Cc1ccc(-c2nc(O)c(O)c(C(=O)O)n2)cc1Cl	IC50 [2]: 25 µM; Ratio IC50 [6]: > 10; inhibition [7]: Dose-dependent effect
